We go through seven molecules from ChEMBL document CHEMBL5550192, “Discovery of first-in-class PROTACs targeting maternal embryonic leucine zipper kinase (MELK) for the treatment of Burkitt lymphoma” (RSC Med Chem, 2024).

Molecules are shown by their SMILES. Calls of active or inactive are those of the source. The rule behind the calls is not given here. Where only a bound is given, the exact number is not on record here.

Data set [1] deals with T1, Protein cereblon/Maternal embryonic leucine zipper kinase (Homo sapiens, UniProt Q14680+Q96SW2). The experiment in a line: PROTAC activity at CRBN/MELK in human Ramos cells assessed as induction of MELK degradation by immunoblot analysis. In kind it is cell-based. Summed up:
(§1)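 Ramos cells in 12-well plates (1 mL medium) treated with compound at various concentrations. Lysed in 2X SDS sample buffer and boiled 15 min. Proteins resolved on 10% SDS-PAGE and transferred to PVDF. Probed with MELK, mTOR or p-mTOR antibodies, with β-actin/β-tubulin as loading controls. ECL detection, band densitometry, DC50 from nonlinear regression.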
Target sequence in this assay (Q14680 whole entry): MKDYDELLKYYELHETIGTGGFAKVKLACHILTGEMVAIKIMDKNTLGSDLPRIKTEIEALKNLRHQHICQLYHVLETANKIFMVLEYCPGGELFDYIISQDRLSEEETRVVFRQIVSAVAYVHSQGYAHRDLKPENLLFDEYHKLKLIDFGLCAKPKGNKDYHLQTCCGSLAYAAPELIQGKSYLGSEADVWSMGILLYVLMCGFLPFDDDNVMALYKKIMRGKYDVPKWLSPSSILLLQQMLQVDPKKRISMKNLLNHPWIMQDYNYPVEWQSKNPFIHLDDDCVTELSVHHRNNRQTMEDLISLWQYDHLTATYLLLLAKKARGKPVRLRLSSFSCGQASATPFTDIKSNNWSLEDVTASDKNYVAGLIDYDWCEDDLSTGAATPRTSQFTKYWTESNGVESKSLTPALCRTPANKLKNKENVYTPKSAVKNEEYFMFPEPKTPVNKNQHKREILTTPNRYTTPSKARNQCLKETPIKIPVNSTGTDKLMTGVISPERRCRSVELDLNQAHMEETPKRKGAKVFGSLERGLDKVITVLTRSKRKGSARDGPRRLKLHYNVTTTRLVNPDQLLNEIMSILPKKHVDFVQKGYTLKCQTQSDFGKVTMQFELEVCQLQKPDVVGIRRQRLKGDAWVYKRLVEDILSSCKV
Target sequence in this assay (Q96SW2 whole entry): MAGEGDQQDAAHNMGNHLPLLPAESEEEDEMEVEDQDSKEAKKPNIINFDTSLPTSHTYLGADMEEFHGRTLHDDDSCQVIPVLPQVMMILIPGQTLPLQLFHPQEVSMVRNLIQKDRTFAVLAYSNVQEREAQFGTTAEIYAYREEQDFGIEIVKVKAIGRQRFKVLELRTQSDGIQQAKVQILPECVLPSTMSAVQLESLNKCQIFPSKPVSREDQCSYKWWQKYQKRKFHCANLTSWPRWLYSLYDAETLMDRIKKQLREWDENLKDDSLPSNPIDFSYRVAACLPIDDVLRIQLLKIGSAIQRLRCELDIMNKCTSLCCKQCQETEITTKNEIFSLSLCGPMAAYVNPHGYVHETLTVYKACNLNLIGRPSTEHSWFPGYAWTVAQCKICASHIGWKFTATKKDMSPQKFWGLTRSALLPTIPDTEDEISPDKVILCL

Data set [2] concerns the target T1, Protein cereblon/Maternal embryonic leucine zipper kinase. The experiment in a line: PROTAC activity at CRBN/MELK in human Ramos cells assessed as residual activity at 5 uM measured after 48 hrs by immunoblot analysis relative to control. In kind it is cell-based.
Target sequence in this assay (Q14680 whole entry, looked up): as the sequence (Q14680 whole entry) above
Target sequence in this assay (Q96SW2 whole entry, looked up): as the sequence (Q96SW2 whole entry) above
Data set [3] can be described thus: Selectivity ratio of CC50 for human MDA-MB-231 cells to IC50 for human Ramos cells.
The test system of data set [4] is Ramos. The experiment in a line: Cytotoxicity against human Ramos cells assessed as inhibition of cell growth measured after 72 to 96 hrs by CCK-8 method. In kind it is functional, cell-based. Summed up: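 Ramos grown in RPMI 1640 with 10% FBS, 1% pen-strep, 1% NEAA and 50 μM 2-mercaptoethanol at 37°C, 5% CO₂. Plated at 3000 cells/well with compound diluted in medium from DMSO stock. Incubated 72–96 h, then CCK-8 added for 4 h. Absorbance read at 450 nm, normalized to DMSO-treated cells. EC50 from nonlinear regression.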

For another data set, the system named is MDA-MB-231. The data set is described as follows: Cytotoxicity against human MDA-MB-231 cells assessed as inhibition of cell growth measured after 72 to 96 hrs by CCK-8 method. In kind it is functional. To be noted: time 72-96 hrs. Summed up: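 MDA-MB-231 grown in DMEM with 10% FBS, 1% pen-strep, 1% NEAA and 50 μM 2-mercaptoethanol at 37°C, 5% CO₂. Plated at 3000 cells/well with compound diluted in medium from DMSO stock. Incubated 72–96 h, then CCK-8 added for 4 h. Absorbance read at 450 nm, normalized to DMSO-treated cells. EC50 from nonlinear regression.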

Data set [5] concerns Ramos. The experiment in a line: Induction of apoptosis in human Ramos cells at 20 uM measured after 24 hrs by calcein-AM/propidium iodide staining based fluorescence microscopic analysis. In kind it is functional, cell-based. Summed up:
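Ramos cells, 2×10^5 per well in 12-well plates, exposed to compound or DMSO for 24 h. Washed in cold PBS, then stained with calcein-AM/propidium iodide working solution for 30 min at 37°C in the dark. Examined by fluorescence microscopy.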

Data set [6] has as its system Ramos. The data set is described as follows: Upregulation of MELK mRNA level in human Ramos cells at 20 uM incubated for 24 hrs by qPCR analysis. In kind it is functional, cell-based. Summed up: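 Ramos cells in 6-well plates exposed to 20 μM compound or DMSO for 24 h. MELK mRNA measured by qPCR with MELK-specific primers. Relative expression by the 2^-ΔΔCt method, normalized to 18S mRNA (actin also stated as internal control). Run in triplicate.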

The next data set concerns DOHH-2. The data set is described as follows: Upregulation of MELK mRNA level in human DOHH-2 cells at 20 uM incubated for 24 hrs by qPCR analysis. In kind it is functional, cell-based.
Data set [7] has as its target T1, Protein cereblon/Maternal embryonic leucine zipper kinase. The data set is described as follows: PROTAC activity at CRBN/MELK in human Ramos cells assessed as degradation of MELK at 20 uM pretreated with MLN4924 followed by compound addition and measured after 24 hrs by immunoblot analysis. In kind it is cell-based.
Target sequence in this assay (Q14680 whole entry, looked up): as the sequence (Q14680 whole entry) above
Target sequence in this assay (Q96SW2 whole entry, looked up): as the sequence (Q96SW2 whole entry) above
The subject of data set [8] is Ramos. The experiment in a line: Induction of apoptosis in human Ramos cells assessed as early apoptotic cells at 20 uM measured after 24 hrs by Annexin V-FITC and propidium iodide staining based flow cytometry analysis (reference value: 9.69%). In kind it is functional. Summed up: (§2)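 Ramos cells, 1×10^6 per well in 6-well plates, treated with compound or DMSO for 24 h. Washed in cold PBS, resuspended in Annexin V binding buffer, stained with Annexin V-FITC and propidium iodide. Populations quantified by flow cytometry.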

Data set [9] has as its system Ramos. The experiment in a line: Induction of apoptosis in human Ramos cells assessed as necrotic cells at 20 uM measured after 24 hrs by Annexin V-FITC and propidium iodide staining based flow cytometry analysis (reference value: 0.34%). The class given is functional. Summed up:
as §2

The test system of data set [10] is Ramos. The experiment in a line: Induction of apoptosis in human Ramos cells assessed as viable cells at 20 uM measured after 24 hrs by Annexin V-FITC and propidium iodide staining based flow cytometry analysis (reference value: 84.9%). The class given is functional. As to conditions: read-out: Activity. Summed up:
as §2

A further data set relates to HUVEC. The experiment in a line: Cytotoxicity against human HUVEC cells at 4 uM measured after 24 hrs by tube formation assay. In kind it is toxicity, cell-based. Summed up: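 HUVEC, 3×10^4 cells/well, seeded on Matrigel-coated wells (Matrigel set 4 h at 37°C) in medium containing compound. Tubes imaged by optical microscopy and quantified by image analysis. Three independent experiments.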

Data set [11] has as its target T1, Protein cereblon/Maternal embryonic leucine zipper kinase. The data set is described as follows: PROTAC activity at CRBN/MELK in human Ramos cells assessed as inhibition of mTOR phosphorylation at upto 64 uM measured after 24 hrs Western blot analysis. In kind it is cell-based. Summed up:
as §1
Target sequence in this assay (Q14680 whole entry, looked up): as the sequence (Q14680 whole entry) above
Target sequence in this assay (Q96SW2 whole entry, looked up): as the sequence (Q96SW2 whole entry) above

Data set [12] has the same target. The data set is described as follows: PROTAC activity at CRBN/MELK in human Ramos cells assessed as inhibition of mTOR phosphorylation measured after 24 hrs Western blot analysis. In kind it is cell-based. Summed up:
as §1
Target sequence in this assay (Q14680 whole entry): as the sequence (Q14680 whole entry) above
Target sequence in this assay (Q96SW2 whole entry): as the sequence (Q96SW2 whole entry) above

Data set [13] has the same target. The experiment in a line: PROTAC activity at CRBN/MELK in human Ramos cells assessed as degradation of MELK by measuring half life at 20 uM measured for 48 hrs by Western blot analysis. The class given is cell-based.
Target sequence in this assay (Q14680 whole entry, looked up): as the sequence (Q14680 whole entry) above
Target sequence in this assay (Q96SW2 whole entry, looked up): as the sequence (Q96SW2 whole entry) above
For data set [14] the target is unchanged. The experiment in a line: PROTAC activity at CRBN/MELK in human Ramos cells assessed as induction of MELK degradation by immunoblot analysis relative to control. The class given is cell-based. Summed up:
as §1
Target sequence in this assay (Q14680 whole entry, looked up): as the sequence (Q14680 whole entry) above
Target sequence in this assay (Q96SW2 whole entry, looked up): as the sequence (Q96SW2 whole entry) above

In data set [15] the test system is Ramos. The experiment in a line: Induction of cell cycle arrest in human Ramos cells assessed as accumulation of cells at G2/M phase at 10 uM measured after 24 hrs by propidium iodide staining based flow cytometry analysis. In kind it is functional. Summed up:
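Ramos cells exposed to compound or DMSO for 24 h, washed in cold PBS and fixed overnight in 70% ethanol. Stained with propidium iodide for 30 min at 37°C in the dark. Cell-cycle phase distribution determined by flow cytometry.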

The target in data set [16] is T1, Protein cereblon/Maternal embryonic leucine zipper kinase. The experiment in a line: PROTAC activity at CRBN/MELK in human Ramos cells assessed as degradation of MELK at 20 uM pretreated with MG132 followed by compound addition and measured after 24 hrs by immunoblot analysis. In kind it is cell-based.
Target sequence in this assay (Q14680 whole entry, looked up): as the sequence (Q14680 whole entry) above
Target sequence in this assay (Q96SW2 whole entry, looked up): as the sequence (Q96SW2 whole entry) above
Data set [17] relates to Ramos. The experiment in a line: Induction of apoptosis in human Ramos cells assessed as late apoptotic cells at 20 uM measured after 24 hrs by Annexin V-FITC and propidium iodide staining based flow cytometry analysis (reference value: 5.05%). In kind it is functional. Summed up: as §2

Regarding `CC(C)COc1cnccc1-c1cnn(-c2ccc(N3CCN(Cc4cn(CCOCCOCCOCCNc5ccc6c(c5)C(=O)N(C5CCC(=O)NC5=O)C6=O)nn4)CC3)cc2)c1` (centres undefined), in [1], the DC50 was under 5 µM. For the same molecule, the Activity in [2] came to 49.6%.

Consider `COc1cc(-c2cn[nH]c2)ccc1C(=O)Nc1ccc2c(c1)CCNCC2`, for which the “Ratio CC50/IC50” value in [3] was 0.9. Further, in the data set with Ramos [4], the IC50 came out at 9.1 µM. Besides, the CC50 in the data set with MDA-MB-231 was found to be 7.9 µM.

Turning to `CC(C)COc1cnccc1-c1cnn(-c2ccc(N3CCN(Cc4cn(CCCCCCCNc5ccc6c(c5)C(=O)N(C5CCC(=O)NC5=O)C6=O)nn4)CC3)cc2)c1` (centres undefined), the DC50 in [1] was under 5 µM. Further, in data set [2], the Activity was determined as 37.7%.

In the case of `CC(C)COc1cnccc1-c1cnn(-c2ccc(N3CCN(Cc4cn(CCOCCOCCNc5ccc6c(c5)C(=O)N(C5CCC(=O)NC5=O)C6=O)nn4)CC3)cc2)c1` (centres undefined), the result (in the data set on Ramos [5]; in the data set with Ramos [6]; in the data set with DOHH-2; in [11]; in the data set on Ramos [15]) was Active. In data set [1], the DC50 worked out at 2.1 µM. Moreover, the Activity was 14.3% in [2]; 42.1% in the data set with Ramos [8]; 0.25% in the data set on Ramos [9]; “Non-Toxic” in the data set on HUVEC; 12.8% in the data set on Ramos [17]. Moreover, the result in [7] and in data set [16] was inactive. For the same molecule, the “Ratio CC50/IC50” value in data set [3] came to 7.6. The viability at 20 µM in the data set with Ramos [10] came to 44.9%. Also, the results for the concentration for a half-maximal effect (EC50) (in the data set with Ramos [4]; in data set [12]) were 1.8 µM and 2.3 µM, respectively. Also, the T1/2 in data set [13] was under 3 h. For the same molecule, the Emax in [14] came to 91.6%. Besides, the CC50 in the data set on MDA-MB-231 is 13.8 µM.

Regarding `CC(C)COc1cnccc1-c1cnn(-c2ccc(N3CCN(Cc4cn(CCOCCNc5ccc6c(c5)C(=O)N(C5CCC(=O)NC5=O)C6=O)nn4)CC3)cc2)c1` (centres undefined), the DC50 in data set [1] is under 5 µM. Besides, the Activity in data set [2] was found to be 49.3%.

Consider `CC(C)COc1cnccc1-c1cnn(-c2ccc(N3CCN(Cc4cn(CCOCCOCCOCCOCCNc5ccc6c(c5)C(=O)N(C5CCC(=O)NC5=O)C6=O)nn4)CC3)cc2)c1` (centres undefined), for which, in data set [1], the DC50 is under 5 µM. In data set [2], the Activity turned out to be 42.7%.

On to `CN1CCN(c2ccc(-n3cc(-c4ccncc4OCC4CCNCC4)cn3)cc2)CC1`, for which, in data set [3], the “Ratio CC50/IC50” value turned out to be 0.7. Moreover, the IC50 with Ramos [4] came to 3.4 µM. Moreover, the CC50 in the data set with MDA-MB-231 was 2.3 µM.
